Measurements of several laboratories.
Each line is one published result; the experiments were not run side by side.
Target: RAC-alpha serine/threonine-protein kinase (AKT1, Homo sapiens, UniProt P31749)

| SMILES | assay | conditions | endpoint | result |
| --- | --- | --- | --- | --- |
| Cc1nn(C)cc1-c1nc2c(N3CCN(Cc4ccc(Cl)cc4)CC3)c(Cl)cnc2[nH]1 | binding, competition with immobilised ligand | 1 µM | remaining binding | 100% |
| COc1ncccc1-c1cnn2ccc(N3CCN(C(=O)OC(C)C)CC3)nc12 | binding, competition with immobilised ligand | 1 µM | remaining binding | 100% |
| O=C(NCc1ncc(C(F)(F)F)cc1Cl)c1ccc2c(c1)C1(CCS(=O)(=O)CC1)[C@H](C1CC1)N2S(=O)(=O)c1ccc(F)cc1 | cell-free assay, competition with immobilised ligand | 1 µM | remaining binding | 96% |
| C#Cc1n[nH]c2c(-c3cn([C@@H](C)c4ccccc4)c(=O)[nH]c3=O)cc(F)cc12 | enzyme activity, inhibitor | 0.1 µM | inhibition | 1.4% |
| Nc1ncc(-c2nc(N3CCOCC3)nc(N3CCOCC3)n2)c(C(F)F)n1 | binding, competition with immobilised ligand | 10 µM | remaining binding | 94% |
| O=c1[nH]c2ccccc2n1C1CCN(Cc2ccc(-c3[nH]c4cc5ncnc5cc4nc3-c3ccccc3)cc2)CC1 | cell-free assay | 0.5 µM | remaining signal | 114% |
| Cn1cc(-c2cc(F)cc(N3CCn4c(cc5c4CCCC5)C3=O)c2CO)cc(Nc2ccc(N3CCN(C4COC4)CC3)cn2)c1=O | enzyme activity, inhibitor | 0.1 µM | inhibition | 5% |
| Cn1cncc1[C@](O)(COc1ccc(C#N)cc1-c1ccc(OC(F)(F)F)cc1)c1ccc(C#N)cc1 | cell-free assay, competition with immobilised ligand | 1 µM | remaining binding | 84% |
| CC(C)(C)c1cc(C=C(C#N)C#N)cc(Br)c1O | enzyme activity, inhibitor | 0.5 µM | remaining activity | 108% |
| Cn1cc(-c2cccc(N3CCc4c(sc5c4CC(C)(C)C5)C3=O)c2CO)cc(Nc2ccncn2)c1=O | enzyme activity, inhibitor | 1 µM | inhibition | 4% |
| C#Cc1n[nH]c2c(-c3cn(C(C)c4ccccn4)c(=O)[nH]c3=O)cc(F)cc12 (stereo not drawn) | enzyme activity, inhibitor | 1 µM | inhibition | 3.7% |
| COc1cc(Nc2ncc(F)c(Nc3ccc4c(n3)NC(=O)C(C)(C)O4)n2)cc(OC)c1OC | binding, competition with immobilised ligand | 10 µM | inhibition | 0% |
